The source made the active and inactive calls. The rule behind the calls is not given here.
Tests used:
[1] = Activation of PDHP in presence of 5 mM Mn2+
Procedure, shortened: (§1)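 Triplicate wells. PDHP and PDH incubated 37 °C 30 min. NaF stop, then pyruvate-ADP and NAD/cocarboxylase/CoA mix, 2 min rt. Activity read as absorbance change at 340 nm; data pooled from two experiments with separately synthesized samples.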

[2] = molecular target: T1, Protein phosphatase 1A (Mus musculus) (UniProt P49443); assay: Activation of mouse recombinant GST-tagged PP2Calpha assessed as phosphate release using octapeptide-phosphate substrate RRRRPp-TPA
T1 sequence (whole entry): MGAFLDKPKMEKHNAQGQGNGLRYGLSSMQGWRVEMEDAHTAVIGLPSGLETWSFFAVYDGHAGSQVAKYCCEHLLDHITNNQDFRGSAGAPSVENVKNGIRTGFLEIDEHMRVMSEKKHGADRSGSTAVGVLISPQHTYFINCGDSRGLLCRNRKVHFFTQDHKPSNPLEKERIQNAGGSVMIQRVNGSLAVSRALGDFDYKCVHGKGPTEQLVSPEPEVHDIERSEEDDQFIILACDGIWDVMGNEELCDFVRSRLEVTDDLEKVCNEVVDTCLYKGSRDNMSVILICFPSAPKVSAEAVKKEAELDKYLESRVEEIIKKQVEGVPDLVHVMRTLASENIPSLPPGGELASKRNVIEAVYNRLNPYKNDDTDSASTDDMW
Procedure, shortened: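 Mouse wild-type GST-PP2Cα fusion (2 µg) at rt in 0.1 M Tris-HCl pH 8.0, 2 mM DTT, with varied MnCl₂ or compound. Phosphopeptide RRRRPpTPA at 5 µM final, 15 min. Stopped with malachite green, 15 min color, A650. No-enzyme blanks subtracted; triplicates, mean ± SD versus concentration.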

[3] = molecular target: T1, Protein phosphatase 1A (Mus musculus); assay: Activation of mouse recombinant GST-tagged PP2Calpha assessed as phosphate release using para-Nitrophenyl phosphate substrate
Procedure, shortened: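 Mouse wild-type GST-PP2Cα fusion (1 µg) at rt in 0.1 M Tris-HCl pH 8.0, 2 mM DTT, with varied MnCl₂ or compound. Substrate 5 mM p-nitrophenyl phosphate, 30 min. Stopped with 0.5% SDS, A410. Triplicates, mean ± SD versus concentration.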

[4] = Activation of PDHP in absence of 5 mM Mn2+; procedure, shortened: as §1

Activity [1] | Activity [2] | Activity [3] | Activity [4] | Structure (SMILES)
inactive | inactive | inactive | inactive | CO[C@@H]1[C@@H](O)[C@@H](O)[C@H](O)[C@H](O)[C@H]1C[C@@H]1O[C@H](CO)[C@H](O)[C@H](O)[C@H]1O
Active | Active | inactive | inactive | CO[C@@H]1[C@@H](O)[C@@H](O)[C@H](O)[C@H](O)[C@H]1O[C@@H]1O[C@H](CO)[C@H](O)[C@H](O)[C@H]1N
Active | inactive | inactive | inactive | CO[C@@H]1[C@@H](O)[C@@H](O)[C@H](O)[C@H](O)[C@H]1C[C@@H]1O[C@H](CO)[C@H](O)[C@H](O)[C@H]1N
